Laboratory results from ChEMBL document CHEMBL2074309, “The drug transporter P-glycoprotein limits oral absorption and brain entry of HIV-1 protease inhibitors” (J Clin Invest, 1998).

Assays:
[1] = molecular target: T1, ATP-dependent translocase ABCB1 (Homo sapiens, UniProt P08183); test: TP_TRANSPORTER: transepithelial transport (basal to apical) in MDR1-expressing LLC-PK1 cells; assay type: functional, cell-based; conditions: pig
How it was run: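 L-MDR1 cells (LLC-PK1 expressing MDR1) plated at 4×10^5 cells/12-mm well on 3.0 µm polycarbonate Transwell filters, used day 4; resistance ≥200 Ω after blank correction. Serum-free Optimem; [14C]-drug 5 µM added to basal compartment, apical radioactivity sampled at 1, 2, 3, 4 h by scintillation, given as % of total added; parental LLC-PK1 run alongside; mean ± SE, ≥3 experiments.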

[2] = molecular target: ATP-dependent translocase ABCB1 (Mus musculus, UniProt P21447); test: TP_TRANSPORTER: increase in brain concentration in mdr1a(-/-) mouse; assay type: functional, organism-based; conditions: in vivo
Chain of ATP-dependent translocase ABCB1 (Mus musculus, UniProt P21447) (P21447 whole entry): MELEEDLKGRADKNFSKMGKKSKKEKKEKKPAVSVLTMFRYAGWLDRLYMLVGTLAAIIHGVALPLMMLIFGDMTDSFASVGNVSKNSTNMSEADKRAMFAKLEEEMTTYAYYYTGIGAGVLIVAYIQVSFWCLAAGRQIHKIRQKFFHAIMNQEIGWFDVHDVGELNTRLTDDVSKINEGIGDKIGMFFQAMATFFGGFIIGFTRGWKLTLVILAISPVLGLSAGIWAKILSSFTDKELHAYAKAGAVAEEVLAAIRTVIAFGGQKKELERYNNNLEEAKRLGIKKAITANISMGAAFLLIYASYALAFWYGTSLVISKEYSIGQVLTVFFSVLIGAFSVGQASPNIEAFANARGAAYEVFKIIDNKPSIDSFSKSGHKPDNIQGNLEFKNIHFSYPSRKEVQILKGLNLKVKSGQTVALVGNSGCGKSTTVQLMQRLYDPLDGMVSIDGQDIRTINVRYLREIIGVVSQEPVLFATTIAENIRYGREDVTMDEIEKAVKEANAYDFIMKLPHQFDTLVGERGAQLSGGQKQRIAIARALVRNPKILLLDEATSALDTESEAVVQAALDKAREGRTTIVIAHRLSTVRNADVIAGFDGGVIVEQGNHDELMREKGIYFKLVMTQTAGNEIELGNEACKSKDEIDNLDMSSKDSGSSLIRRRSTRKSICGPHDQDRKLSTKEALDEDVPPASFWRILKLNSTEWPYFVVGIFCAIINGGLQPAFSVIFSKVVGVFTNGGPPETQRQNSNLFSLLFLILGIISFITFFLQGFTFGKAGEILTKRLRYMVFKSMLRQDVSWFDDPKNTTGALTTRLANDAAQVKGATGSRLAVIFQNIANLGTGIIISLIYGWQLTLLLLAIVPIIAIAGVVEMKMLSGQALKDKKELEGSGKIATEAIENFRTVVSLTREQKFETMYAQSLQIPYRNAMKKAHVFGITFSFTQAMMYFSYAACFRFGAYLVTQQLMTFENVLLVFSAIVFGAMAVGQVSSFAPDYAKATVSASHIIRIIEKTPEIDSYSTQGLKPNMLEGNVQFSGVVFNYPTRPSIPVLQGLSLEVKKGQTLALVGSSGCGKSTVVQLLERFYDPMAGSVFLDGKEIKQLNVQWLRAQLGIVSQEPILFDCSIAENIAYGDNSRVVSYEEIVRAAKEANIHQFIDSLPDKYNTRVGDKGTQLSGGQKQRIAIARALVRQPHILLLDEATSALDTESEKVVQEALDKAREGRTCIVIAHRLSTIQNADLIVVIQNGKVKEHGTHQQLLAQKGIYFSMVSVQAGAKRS
How it was run: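 Male mdr1a(-/-) (FVB/TacBR-[KO]mdr1aN7) and matched mdr1a(+/+) FVB/NTacBR mice, 6–12 wk, three per group. [14C]-drug (indinavir 1.5 mg/kg, nelfinavir 3 mg/kg, saquinavir 2 mg/kg) in ethanol/0.9% saline, given i.v. into tail vein over 10 min. At 4 h, isoflurane anesthesia, orbital exsanguination, brain homogenized in 4% BSA. Total radioactivity by scintillation; value is (-/-)/(+/+) ratio of brain levels.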

[3] = molecular target: T1, ATP-dependent translocase ABCB1; test: TP_TRANSPORTER: inhibition of Saquinavir transepithelial transport (basal to apical) (Saquinavir: 5 uM, PSC-833: 1 uM) in Caco-2 cells; assay type: functional, cell-based; conditions: caco-2, 1 µM
How it was run: (§1)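 Caco-2 monolayers on 0.4 µm polycarbonate Transwell filters, plated at 10^5 cells/12-mm well, used on day 4; wells with resistance ≥200 Ω (blank-corrected) used. […] Radioactivity reaching apical side sampled at 1, 2, 3, 4 h, expressed as % of added; mean ± SE, ≥3 experiments.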

[4] = molecular target: T1, ATP-dependent translocase ABCB1; test: TP_TRANSPORTER: inhibition of Nelfinavir transepithelial transport (basal to apical) (Nrlfinavir: 5 uM, PSC-833: 1 uM) in Caco-2 cells; assay type: functional, cell-based; conditions: caco-2, 1 µM; how it was run: as §1
[5] = molecular target: T1, ATP-dependent translocase ABCB1; test: TP_TRANSPORTER: inhibition of Indinavir transepithelial transport (basal to apical) (Indinavir: 5 uM, PSC-833: 1 uM) in Caco-2 cells; assay type: functional, cell-based; conditions: caco-2, 1 µM; how it was run: as §1

T1 sequence (P08183 whole entry): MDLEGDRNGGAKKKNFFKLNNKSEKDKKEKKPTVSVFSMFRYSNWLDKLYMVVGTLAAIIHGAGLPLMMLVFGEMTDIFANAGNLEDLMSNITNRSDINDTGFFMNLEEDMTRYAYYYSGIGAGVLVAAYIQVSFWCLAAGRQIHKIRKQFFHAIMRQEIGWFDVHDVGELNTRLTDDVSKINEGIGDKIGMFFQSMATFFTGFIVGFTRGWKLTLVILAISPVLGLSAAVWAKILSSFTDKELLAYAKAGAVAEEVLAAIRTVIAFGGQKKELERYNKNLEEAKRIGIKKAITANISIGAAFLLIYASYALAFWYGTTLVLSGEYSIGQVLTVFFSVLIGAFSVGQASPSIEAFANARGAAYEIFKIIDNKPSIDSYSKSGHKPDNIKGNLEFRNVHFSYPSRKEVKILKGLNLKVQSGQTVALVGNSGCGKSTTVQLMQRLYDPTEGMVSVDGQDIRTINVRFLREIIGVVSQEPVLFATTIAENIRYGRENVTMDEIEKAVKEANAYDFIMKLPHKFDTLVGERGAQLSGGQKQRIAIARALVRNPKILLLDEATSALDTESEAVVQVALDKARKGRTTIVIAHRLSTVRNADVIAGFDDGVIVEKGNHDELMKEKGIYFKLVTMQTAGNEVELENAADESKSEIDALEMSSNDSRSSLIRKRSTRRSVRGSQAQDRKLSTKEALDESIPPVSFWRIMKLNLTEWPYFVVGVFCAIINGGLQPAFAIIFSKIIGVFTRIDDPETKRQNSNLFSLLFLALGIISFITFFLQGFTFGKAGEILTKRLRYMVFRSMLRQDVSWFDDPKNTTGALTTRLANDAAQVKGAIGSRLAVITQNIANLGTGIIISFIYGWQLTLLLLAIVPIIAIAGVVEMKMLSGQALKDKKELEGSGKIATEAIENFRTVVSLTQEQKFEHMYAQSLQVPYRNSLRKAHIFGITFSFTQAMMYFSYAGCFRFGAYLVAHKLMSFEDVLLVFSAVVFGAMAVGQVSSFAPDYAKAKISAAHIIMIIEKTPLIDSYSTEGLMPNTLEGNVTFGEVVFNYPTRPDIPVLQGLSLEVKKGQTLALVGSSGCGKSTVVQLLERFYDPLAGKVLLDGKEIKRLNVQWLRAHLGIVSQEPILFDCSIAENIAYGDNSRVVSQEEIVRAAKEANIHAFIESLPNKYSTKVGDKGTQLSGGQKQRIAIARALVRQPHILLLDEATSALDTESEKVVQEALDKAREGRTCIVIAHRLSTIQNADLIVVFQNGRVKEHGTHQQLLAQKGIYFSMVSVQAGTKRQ

Activity [1]	Activity [2]	Activity [3]	Activity [4]	Activity [5]	Compound
substrate [+]	substrate [+]	–	–	–	CC(C)(C)NC(=O)[C@@H]1CN(Cc2cccnc2)CCN1C[C@@H](O)C[C@@H](Cc1ccccc1)C(=O)N[C@H]1c2ccccc2C[C@H]1O.O
substrate [+]	substrate [+]	–	–	–	Cc1c(O)cccc1C(=O)N[C@@H](CSc1ccccc1)[C@H](O)CN1C[C@H]2CCCC[C@H]2C[C@H]1C(=O)NC(C)(C)C
–	–	inhibitor [+]	inhibitor [+]	inhibitor [+]	C/C=C/C[C@@H](C)C(=O)[C@H]1C(=O)N[C@@H](C(C)C)C(=O)N(C)CC(=O)N(C)[C@@H](CC(C)C)C(=O)N[C@@H](C(C)C)C(=O)N(C)[C@@H](CC(C)C)C(=O)N[C@@H](C)C(=O)N[C@H](C)C(=O)N(C)[C@@H](CC(C)C)C(=O)N(C)[C@@H](CC(C)C)C(=O)N(C)[C@@H](C(C)C)C(=O)N1C [VALSPODAR]
–	substrate [+]	–	–	–	CC(C)(C)NC(=O)[C@@H]1C[C@@H]2CCCC[C@@H]2CN1C[C@@H](O)[C@H](Cc1ccccc1)NC(=O)[C@H](CC(N)=O)NC(=O)c1ccc2ccccc2n1
